Data from ChEMBL document CHEMBL2375308, “Synthesis and selected immunological properties of substituted quino[3,2-b]benzo[1,4]thiazines” (Eur J Med Chem, 2013).
Calls of active or inactive are those of the source. The rule behind the calls is not given here.

Assays:
SW948 [1] = assay: Growth inhibition of human SW948 cells at 5 ug/mL after 3 days by MTT assay relative to control; assay type: functional; conditions: SW948, 72 h, read-out: GI
Procedure, shortened: (§1)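 Lines resuspended in culture medium: L-1210 at 1.5 × 10⁴ cells/well, SW-948 and A-431 at 2.5 × 10⁴ cells/well. Preparations added over […], cisplatin reference at the same concentrations. 3-day incubation, proliferation by MTT; mean OD of quadruplicate wells ±SE, expressed as percentage inhibition.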

SW948 [2] = assay: Growth inhibition of human SW948 cells at 10 ug/mL after 3 days by MTT assay relative to control; assay type: functional; conditions: SW948, 72 h, read-out: GI; procedure, shortened: as §1
A-431 [3] = assay: Growth inhibition of human A431 cells at 10 to 50 ug/mL after 3 days by MTT assay; assay type: functional, cell-based; procedure, shortened: as §1
PBMC [4] = assay: Cytotoxicity against human PBMC cells at 10 ug/mL after 24 hrs by MTT assay relative to DMSO-treated control; assay type: cell-based
Procedure, shortened: (§2)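 Ficoll-isolated PBMC ([…]) in supplemented RPMI-1640, 2 × 10⁵/well, cultured 24 h with the preparations at the indicated concentrations; compounds dissolved in DMSO (10 mg/mL stock) and diluted in medium.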

PBMC [5] = assay: Inhibition of LPS-induced TNFalpha production in human PBMC at 5 ug/mL after overnight incubation relative to DMSO-treated control; assay type: functional
Procedure, shortened: (§3)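 Single-donor venous blood diluted 10× in RPMI-1640, 1 mL aliquots, stimulated with LPS (E. coli O111:B4). Compounds added at […]; corresponding DMSO dilutions as controls. Overnight incubation, supernatants frozen at −20 °C, TNF-α measured by biological assay; percentage inhibition versus DMSO control.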

L1210 [6] = assay: Growth inhibition of mouse L1210 cells at 10 to 50 ug/mL after 3 days by MTT assay; assay type: functional, cell-based; procedure, shortened: as §1
SW948 [7] = assay: Growth inhibition of human SW948 cells at 10 to 50 ug/mL after 3 days by MTT assay; assay type: functional, cell-based; procedure, shortened: as §1
A-431 [8] = assay: Growth inhibition of human A431 cells at 10 ug/mL after 3 days by MTT assay relative to control; assay type: functional; conditions: A-431, 72 h, read-out: GI; procedure, shortened: as §1
PBMC [9] = assay: Antiproliferative activity against PHA-stimulated human PBMC at 10 ug/mL after 4 days by MTT assay relative to DMSO-treated control; assay type: functional
Procedure, shortened: (§4)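 PBMC from one donor's heparinized blood, Ficoll gradient isolated, in RPMI-1640 with 10% FCS; 2 × 10⁵ cells/well. PHA added at […]; compounds from DMSO stock (10 mg/mL) diluted in medium; matching DMSO dilutions as control. Four-day culture, proliferation read by MTT colorimetry; percentage inhibition versus control.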

PBMC [10] = assay: Inhibition of LPS-induced TNFalpha production in human PBMC at 25 ug/mL after overnight incubation relative to DMSO-treated control; assay type: functional; procedure, shortened: as §3
PBMC [11] = assay: Cytotoxicity against human PBMC cells at 50 ug/mL after 24 hrs by MTT assay relative to DMSO-treated control; assay type: cell-based; procedure, shortened: as §2
L1210 [12] = assay: Growth inhibition of mouse L1210 cells at 10 ug/mL after 3 days by MTT assay relative to control; assay type: functional; conditions: L1210, 72 h, read-out: GI; procedure, shortened: as §1
PBMC [13] = assay: Antiproliferative activity against PHA-stimulated human PBMC at 50 ug/mL after 4 days by MTT assay relative to DMSO-treated control; assay type: functional; procedure, shortened: as §4

SMILES: O=C(NCCCl)NCCCN1c2ccc(Cl)cc2Sc2cc3ccccc3nc21
- inhibition of growth at 5 µg/mL (SW948 [1]): 96%
- inhibition of growth at 10 µg/mL (SW948 [2]): 91.8%
- growth inhibition (GI) (A-431 [3]): Active
- Activity (PBMC [4]): 15.9%
- inhibition at 5 µg/mL (PBMC [5]): 9.2%
- growth inhibition (GI) (L1210 [6]): Active
- growth inhibition (GI) (SW948 [7]): Active
- inhibition of growth at 10 µg/mL (A-431 [8]): 91.8%
- Activity (PBMC [9]): 98.6%
- inhibition at 25 µg/mL (PBMC [10]): 72.1%
- Activity (PBMC [11]): 89.5%
- inhibition of growth at 10 µg/mL (L1210 [12]): 91.8%
- Activity (PBMC [13]): 100%

SMILES: Cc1ccc(S(=O)(=O)NCCCCN2c3ccccc3Sc3cc4ccccc4nc32)cc1
- Activity (PBMC [4]): Non-toxic
- inhibition at 5 µg/mL (PBMC [5]): 15.8%
- Activity (PBMC [9]): 3.3%
- inhibition at 25 µg/mL (PBMC [10]): 12.5%
- Activity (PBMC [11]): Non-toxic
- Activity (PBMC [13]): 2.4%

SMILES: Cc1ccc(S(=O)(=O)NCCCCN2c3ccc(Cl)cc3Sc3cc4ccccc4nc32)cc1
- Activity (PBMC [4]): Non-toxic
- inhibition at 5 µg/mL (PBMC [5]): 20.7%
- Activity (PBMC [9]): 13.2%
- inhibition at 25 µg/mL (PBMC [10]): -12.7%
- Activity (PBMC [11]): Non-toxic
- Activity (PBMC [13]): 19.8%

SMILES: CS(=O)(=O)NCCCN1c2ccccc2Sc2cc3ccccc3nc21
- Activity (PBMC [4]): Non-toxic
- inhibition at 5 µg/mL (PBMC [5]): 8.1%
- Activity (PBMC [9]): 36.6%
- inhibition at 25 µg/mL (PBMC [10]): 60.6%
- Activity (PBMC [11]): Non-toxic
- Activity (PBMC [13]): 74.6%

SMILES: CSc1ccc2c(c1)Sc1cc3ccccc3nc1N2CCCCNC(=O)NCCCl
- inhibition of growth at 5 µg/mL (SW948 [1]): 96%
- inhibition of growth at 10 µg/mL (SW948 [2]): 91.8%
- growth inhibition (GI) (A-431 [3]): Active
- Activity (PBMC [4]): 4.2%
- inhibition at 5 µg/mL (PBMC [5]): 73.3%
- growth inhibition (GI) (L1210 [6]): Active
- growth inhibition (GI) (SW948 [7]): Active
- inhibition of growth at 10 µg/mL (A-431 [8]): 91.8%
- Activity (PBMC [9]): 94.8%
- inhibition at 25 µg/mL (PBMC [10]): 47.5%
- Activity (PBMC [11]): 95.1%
- inhibition of growth at 10 µg/mL (L1210 [12]): 91.8%
- Activity (PBMC [13]): 92.7%

SMILES: CSc1ccc2c(c1)Sc1cc3ccccc3nc1N2CCCNC(=O)NCCCl
- Activity (PBMC [4]): Non-toxic
- inhibition at 5 µg/mL (PBMC [5]): 50.7%
- Activity (PBMC [9]): 93%
- inhibition at 25 µg/mL (PBMC [10]): 1%
- Activity (PBMC [11]): 92.7%
- Activity (PBMC [13]): 93.7%

SMILES: FC(F)(F)c1ccc2c(c1)Sc1cc3ccccc3nc1N2
- Activity (PBMC [4]): Non-toxic
- inhibition at 5 µg/mL (PBMC [5]): 51.1%
- Activity (PBMC [9]): 24.9%
- inhibition at 25 µg/mL (PBMC [10]): -5.6%
- Activity (PBMC [11]): Non-toxic
- Activity (PBMC [13]): 61%

SMILES: CS(=O)(=O)NCCCCN1c2ccc(Cl)cc2Sc2cc3ccccc3nc21
- Activity (PBMC [4]): Non-toxic
- inhibition at 5 µg/mL (PBMC [5]): -7.5%
- Activity (PBMC [9]): 59.4%
- inhibition at 25 µg/mL (PBMC [10]): 24.5%
- Activity (PBMC [11]): Non-toxic
- Activity (PBMC [13]): 43.9%

SMILES: CSc1ccc2c(c1)Sc1cc3ccccc3nc1N2CCN1CCCCC1
- Activity (PBMC [4]): 18%
- inhibition at 5 µg/mL (PBMC [5]): 49.2%
- Activity (PBMC [9]): 93.8%
- inhibition at 25 µg/mL (PBMC [10]): 34.6%
- Activity (PBMC [11]): 91.7%
- Activity (PBMC [13]): 92%

SMILES: CCOC(=O)NCCCN1c2ccc(Cl)cc2Sc2cc3ccccc3nc21
- Activity (PBMC [4]): Non-toxic
- inhibition at 5 µg/mL (PBMC [5]): 10.3%
- Activity (PBMC [9]): 45%
- inhibition at 25 µg/mL (PBMC [10]): 31.7%
- Activity (PBMC [11]): Non-toxic
- Activity (PBMC [13]): 60.4%

SMILES: CS(=O)(=O)NCCCCN1c2ccccc2Sc2cc3ccccc3nc21
- Activity (PBMC [4]): Non-toxic
- inhibition at 5 µg/mL (PBMC [5]): 14%
- Activity (PBMC [9]): 42.3%
- inhibition at 25 µg/mL (PBMC [10]): 42.3%
- Activity (PBMC [11]): Non-toxic
- Activity (PBMC [13]): 94.3%

SMILES: FC(F)(F)c1ccc2c(c1)Nc1nc3ccccc3cc1S2
- Activity (PBMC [4]): Non-toxic
- inhibition at 5 µg/mL (PBMC [5]): 72.3%
- Activity (PBMC [9]): 21.7%
- inhibition at 25 µg/mL (PBMC [10]): 48.8%
- Activity (PBMC [11]): 21.5%
- Activity (PBMC [13]): 0.3%

SMILES: CC(=O)NCCCCN1c2ccc(Cl)cc2Sc2cc3ccccc3nc21
- inhibition of growth at 10 µg/mL (SW948 [2]): 91.8%
- growth inhibition (GI) (A-431 [3]): Active
- Activity (PBMC [4]): Non-toxic
- inhibition at 5 µg/mL (PBMC [5]): 13.2%
- growth inhibition (GI) (L1210 [6]): Active
- growth inhibition (GI) (SW948 [7]): Active
- inhibition of growth at 10 µg/mL (A-431 [8]): 91.8%
- Activity (PBMC [9]): 71.2%
- inhibition at 25 µg/mL (PBMC [10]): 53.4%
- Activity (PBMC [11]): Non-toxic
- inhibition of growth at 10 µg/mL (L1210 [12]): 91.8%
- Activity (PBMC [13]): 92.6%

SMILES: Cc1ccc(S(=O)(=O)NCCCN2c3ccc(Cl)cc3Sc3cc4ccccc4nc32)cc1
- Activity (PBMC [4]): Non-toxic
- inhibition at 5 µg/mL (PBMC [5]): 5.9%
- Activity (PBMC [9]): 12.9%
- inhibition at 25 µg/mL (PBMC [10]): 20.9%
- Activity (PBMC [11]): Non-toxic
- Activity (PBMC [13]): 22.7%

SMILES: CSc1ccc2c(c1)Sc1cc3ccccc3nc1N2CCCNS(C)(=O)=O
- Activity (PBMC [4]): Non-toxic
- inhibition at 5 µg/mL (PBMC [5]): 73.7%
- Activity (PBMC [9]): 57.3%
- inhibition at 25 µg/mL (PBMC [10]): 47.5%
- Activity (PBMC [11]): Non-toxic
- Activity (PBMC [13]): 65.4%

SMILES: CCOC(=O)NCCCN1c2ccc(SC)cc2Sc2cc3ccccc3nc21
- Activity (PBMC [4]): Non-toxic
- inhibition at 5 µg/mL (PBMC [5]): 74.9%
- Activity (PBMC [9]): 45.4%
- inhibition at 25 µg/mL (PBMC [10]): 70.1%
- Activity (PBMC [11]): Non-toxic
- Activity (PBMC [13]): 38.8%

SMILES: c1ccc2c(c1)Nc1nc3ccccc3cc1S2
- Activity (PBMC [4]): Non-toxic
- inhibition at 5 µg/mL (PBMC [5]): 25.6%
- Activity (PBMC [9]): 7.1%
- inhibition at 25 µg/mL (PBMC [10]): 16.1%
- Activity (PBMC [11]): Non-toxic
- Activity (PBMC [13]): 14.4%

SMILES: Clc1cccc2c1Sc1cc3ccccc3nc1N2
- Activity (PBMC [4]): Non-toxic
- inhibition at 5 µg/mL (PBMC [5]): 17%
- Activity (PBMC [9]): 10.7%
- inhibition at 25 µg/mL (PBMC [10]): 4.6%
- Activity (PBMC [11]): 13%
- Activity (PBMC [13]): 10.8%
